Screens from PubChem.
SR-BI DiI-HDL act = activators of SR-BI mediated DiI-HDL uptake, primary screen, ldlA[mSR-BI] CHO cells, DiI fluorescence. actives 0.096% (n = 320,000). 3 h; 100 = double the neutral-control signal. AID 504775, 2011. activation, % at 12.5 µM;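 active means mean replicate activation of at least 60% and every replicate at or above 60%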;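 further: 0% = median plate neutral-control signal and 100% = twice that signal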
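system = CHO ldlA[mSR-BI] cells, LDL receptor-null, SR-BI overexpressing | medium = Ham's F12 with 0.5% BSA, HEPES 25 mM, pH 7.4 | probe or stimulus = DiI-HDL 10 µg/mL | compound dosing = single-point compound dose | incubation = compound exposure 3 h, 37 °C | technique = DiI fluorescence, bottom read | read-out = cell-associated DiI fluorescence as measure of HDL uptake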
Statin myotox sup = suppressors of statin myotoxicity in C2C12 myotubes, primary screen, cell-based, single point, plate reader. rescue of ATP level, % at 7.49 µM. AID 602340, 2012. C2C12 myotubes + simvastatin, ATP luminescence, 48 h; scaled: DMSO 0, geranylgeraniol control 100. actives 0.78% (n = 330,000);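 active means mean ATP rescue above about 67%, or every replicate alone reaching that limit, limit read from the data, passing the limit was not always enough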;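 further: myotubes were challenged with 10 µM simvastatin during compound exposure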
Vif imaging = HIV Vif self-association inhibitors, primary screen, imaging, HEK293T, single point. HEK293T cells, Vif self-association by quenched fluorescence, 24 h. inhibition, % at 7.49 µM. actives 0.35% (n = 340,000); in the data active means inhibition above about 50%, passing the limit was not always enough
SR-BI HDL uptake = inhibitors of SR-BI mediated HDL lipid uptake, primary screen, ldlA[mSR-BI] cells, fluorescence, single point; Scavenger receptor class B member 1 (Mus musculus), Q61009; ldlA[mSR-BI] CHO cells, DiI-HDL uptake fluorescence, 3 h; inhibition, % at 12.5 µM; actives 0.96% (n = 320,000);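 active means mean replicate inhibition of at least 70% and a set share of replicates each scoring 70 or more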;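 further: 0% = median of neutral control wells and 100% = median of positive control wells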
Target sequence (Q61009 whole entry, looked up): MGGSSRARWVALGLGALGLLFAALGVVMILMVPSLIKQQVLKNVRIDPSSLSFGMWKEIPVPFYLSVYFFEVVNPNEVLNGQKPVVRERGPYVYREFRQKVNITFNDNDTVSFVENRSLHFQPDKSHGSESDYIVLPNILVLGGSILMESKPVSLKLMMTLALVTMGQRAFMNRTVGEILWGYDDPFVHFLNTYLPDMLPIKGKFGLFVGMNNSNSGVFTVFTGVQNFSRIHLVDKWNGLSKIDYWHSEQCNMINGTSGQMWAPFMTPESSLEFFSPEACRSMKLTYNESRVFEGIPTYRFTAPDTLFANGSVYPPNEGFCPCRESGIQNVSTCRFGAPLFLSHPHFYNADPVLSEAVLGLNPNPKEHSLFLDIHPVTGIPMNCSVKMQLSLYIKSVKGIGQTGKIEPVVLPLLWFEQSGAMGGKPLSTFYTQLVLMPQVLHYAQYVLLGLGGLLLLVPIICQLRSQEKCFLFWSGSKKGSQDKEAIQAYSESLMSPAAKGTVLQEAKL
* hit, by the source's call. In the library only some 1.7% were active in any assay of this set; here they are far more common.

Results for CC(=O)N[C@@H]1CC[C@H](CCNC(=O)C2CCCC2)O[C@H]1CO ?
Statin myotox sup: -4.4

Results for Cc1ccc(C)c(C(=O)COC(=O)c2ccc(C)c(S(=O)(=O)N3CCOCC3)c2)c1 ?
SR-BI DiI-HDL act: -46.2; Statin myotox sup: 21.2; Vif imaging: 58.9*; SR-BI HDL uptake: 46.2

How did COc1cccc(Nc2nc(-c3cccc(N4C(=O)c5ccccc5C4=O)c3)cs2)c1 do in these assays?
SR-BI DiI-HDL act: -91.2; Statin myotox sup: -26.9; Vif imaging: -3.3; SR-BI HDL uptake: 91.2*

Results for COc1ccc(-c2nn(-c3ccccc3)cc2/C=C/C(=O)OCC(=O)Nc2cccc(C#N)c2)cc1 ?
SR-BI DiI-HDL act: -25.2; Statin myotox sup: 6.5; Vif imaging: 34.6; SR-BI HDL uptake: 25.2

How did O=C(Nc1cccc(C(F)(F)F)c1)Nc1ccc(N2CCCC2)c(S(=O)(=O)Nc2ccccc2Cl)c1 do in these assays?
SR-BI DiI-HDL act: -91.0; Vif imaging: -25.5; SR-BI HDL uptake: 91.0*

How did Cc1cc(=O)oc2c3c(cc(OCC(=O)NCC(=O)O)c12)OC(C)(C)CC3 do in these assays?
SR-BI DiI-HDL act: 22.8; Statin myotox sup: -17.9; Vif imaging: 8.8; SR-BI HDL uptake: -22.8

Results for COc1ccccc1NC(=O)NC1(C(=O)N2CCCCCC2)CCCCC1 ?
SR-BI DiI-HDL act: -0.8; Statin myotox sup: 105.9*; Vif imaging: -2.3; SR-BI HDL uptake: 0.8

How did COc1ccc(-c2ccc(NCCC3=CCCCC3)nn2)cc1OC do in these assays?
SR-BI DiI-HDL act: -74.9; Statin myotox sup: -15.3; SR-BI HDL uptake: 74.9*

What do the screens show for `Cc1cccc(C)c1NCc1nnc(SCC(=O)Nc2nc(-c3ccccc3)cs2)n1-c1ccccc1`?
SR-BI DiI-HDL act: -7.9; Statin myotox sup: 1.7; Vif imaging: -3.8; SR-BI HDL uptake: 7.9

Results for CC(C)NC(=O)Nc1ccc2c(c1)CC(=O)N([C@H](C)CO)C[C@H](C)[C@@H](CN(C)C(=O)Nc1ccc3c(c1)OCO3)O2 ?
Statin myotox sup: -11.0

What do the screens show for `CC(C)N=c1cc2n(-c3ccc(Cl)cc3)c3ccccc3nc-2cc1Nc1ccc(Cl)cc1`?
SR-BI DiI-HDL act: -83.1; Statin myotox sup: -24.7; Vif imaging: -6.4; SR-BI HDL uptake: 83.1*

What do the screens show for `CC(=O)c1c(C(C)=O)c(C)n(-c2nc(-c3ccc(C)c(C)c3)c(C)s2)c1C`?
SR-BI DiI-HDL act: -76.4; Statin myotox sup: 12.4; SR-BI HDL uptake: 76.4*

Results for NNC(=O)c1sc(-c2ccc(Cl)cc2)cc1N ?
SR-BI DiI-HDL act: -110.1; Statin myotox sup: 0.6; Vif imaging: 13.9; SR-BI HDL uptake: 110.1*

What do the screens show for `O=[N+]([O-])c1ccc(N2CCN(Cc3ccccc3)CC2)c2c1no[n+]2[O-]`?
Statin myotox sup: 2.5; Vif imaging: 113.5*

How did S=C(NC1CCCC1)NC1CC1 do in these assays?
SR-BI DiI-HDL act: 17.4; Statin myotox sup: -3.8; Vif imaging: -9.1; SR-BI HDL uptake: -17.4

Results for Cc1cc(N2CCN(C)CC2)nc2ccc(NC(=S)N3CCCCC3)cc12 ?
SR-BI DiI-HDL act: -30.6; Vif imaging: -5.3; SR-BI HDL uptake: 30.6

What do the screens show for `CC(C)CC#Cc1cnc2c(c1)C(=O)N([C@@H](C)CO)C[C@H](C)[C@@H](CN(C)Cc1ccccc1F)O2`?
Statin myotox sup: 10.1

Results for CC(=O)Nc1ccc2c(c1)C(=O)N(c1ccc(C)cc1)C2=O ?
SR-BI DiI-HDL act: -13.9; Statin myotox sup: 76.6*; Vif imaging: 3.2; SR-BI HDL uptake: 13.9

What do the screens show for `O=C(Nc1cccc(-c2nc3ccccc3[nH]2)c1)c1cccc(NC(=O)c2ccco2)c1`?
SR-BI DiI-HDL act: -47.1; Statin myotox sup: -82.5; Vif imaging: 72.2*; SR-BI HDL uptake: 47.0

How did COc1cc(/C=N/NC(=O)c2cccc([N+](=O)[O-])c2)ccc1OCc1ccccc1 do in these assays?
SR-BI DiI-HDL act: -88.6; Statin myotox sup: -62.9; SR-BI HDL uptake: 88.6*

How did COc1cc(-c2nnc(SCC#CCO)o2)cc(OC)c1OC do in these assays?
SR-BI DiI-HDL act: 9.9; Statin myotox sup: 114.4*; Vif imaging: 5.8; SR-BI HDL uptake: -9.9

How did Cc1c(Cl)cccc1NC(=S)N1CCN(Cc2ccc3c(c2)OCO3)CC1 do in these assays?
SR-BI DiI-HDL act: 5.9; Vif imaging: 53.1*; SR-BI HDL uptake: -5.9

What do the screens show for `COc1cnc(-c2ccccn2)nc1Sc1ccc(Cl)cc1`?
SR-BI DiI-HDL act: 13.0; Statin myotox sup: -2.6; Vif imaging: 9.0; SR-BI HDL uptake: -13.0

Results for COc1ccc(C2CC(=O)c3cnc(N)nc3C2)c(OC)c1 (configuration not stated) ?
SR-BI DiI-HDL act: 3.3; Statin myotox sup: 106.0*; Vif imaging: -4.2; SR-BI HDL uptake: -3.3

Results for O=C(N[C@@H]1C=C[C@@H](CC(=O)N2CCCCC2)O[C@H]1CO)c1cccc(F)c1 ?
Statin myotox sup: 2.4

What do the screens show for `COc1ccc(S(=O)(=O)N(C)C[C@@H]2Oc3ccc(NC(=O)Nc4ccc(F)cc4)cc3CC(=O)N([C@@H](C)CO)C[C@H]2C)cc1`?
Statin myotox sup: 0.5

Results for CC(=O)Nc1ccc(S(=O)(=O)NNC(=O)c2cc3c4ccccc4n(C)c3s2)cc1 ?
SR-BI DiI-HDL act: 8.1; Statin myotox sup: 192.9*; Vif imaging: 3.8; SR-BI HDL uptake: -8.1

Results for CCCN(CCC)C(=O)c1ccccc1C(=O)N(CCC)CCC ?
SR-BI DiI-HDL act: -4.0; Statin myotox sup: 6.3; Vif imaging: -0.3; SR-BI HDL uptake: 4.0

Results for CCC(OC(=O)c1cccs1)C(=O)NCc1ccco1 (configuration not stated) ?
SR-BI DiI-HDL act: 1.1; Statin myotox sup: 102.1*; Vif imaging: 26.5; SR-BI HDL uptake: -1.1

How did CC1=NN(c2nc(-c3ccc(C)cc3)cs2)C(=O)C1N=Nc1ccc(C(N)=O)cc1 (configuration not stated) do in these assays?
SR-BI DiI-HDL act: -81.3; Vif imaging: -1.3; SR-BI HDL uptake: 81.3*

What do the screens show for `O=C(C[C@H]1C[C@H]2c3cc(NS(=O)(=O)c4ccc(F)cc4)ccc3O[C@H]2[C@@H](CO)O1)NCC(F)(F)F`?
Statin myotox sup: -1.2
